Reference: ChEMBL document CHEMBL3286193, “Discovery of a series of 2,5-diaminopyrimidine covalent irreversible inhibitors of Bruton's tyrosine kinase with in vivo antitumor activity” (J Med Chem, 2014)
pIC50: −log10 of the molar value. ≈ marks a conversion by molar mass, not a printed value. Calls of active or inactive are those of the source. The rule behind the calls is not given here.

Assays:
[1] = species: Homo sapiens; assay: Inhibition of VEGFR (unknown origin) at 0.5 uM by [33P]-ATP filter binding assay
Method in brief: (§1)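 Kinase panel of 18 enzymes; inhibition tested at 0.5 μM. Values are means of duplicates.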

[2] = biological target: Tyrosine-protein kinase SYK (Homo sapiens) (UniProt P43405); assay: Inhibition of SYK (unknown origin) at 0.5 uM by [33P]-ATP filter binding assay; method in brief: as §1
[3] = biological target: Protein kinase C alpha type (Homo sapiens) (UniProt P17252); assay: Inhibition of PKC-alpha (unknown origin) at 0.5 uM by [33P]-ATP filter binding assay; method in brief: as §1
[4] = biological target: Receptor tyrosine-protein kinase erbB-2 (Homo sapiens, UniProt P04626); assay: Inhibition of HER2 (unknown origin) after 1 hr by HTRF assay
Method in brief: (§2)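 Recombinant kinases tested by HTRF KinEase protocol. Enzyme preincubated with inhibitor for a fixed 10 min. IC50 values are means of duplicates.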

[5] = biological target: Epidermal growth factor receptor (Homo sapiens, UniProt P00533); assay: Inhibition of EGFR (unknown origin) after 1 hr by HTRF assay
Method in brief: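 Commercial recombinant kinase, assayed in the HTRF KinEase format following the kit protocol. Enzyme and inhibitor were preincubated for a fixed 10 min before the reaction.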

[6] = biological target: T1, Receptor tyrosine-protein kinase erbB-4 (Homo sapiens, UniProt Q15303); assay: Inhibition of HER4 (unknown origin) after 1 hr by HTRF assay; method in brief: as §2
[7] = biological target: Tyrosine-protein kinase ITK/TSK (Homo sapiens, UniProt Q08881); assay: Inhibition of Itk (unknown origin) after 1 hr by HTRF assay; method in brief: as §2
[8] = biological target: Tyrosine-protein kinase Tec (Homo sapiens, UniProt P42680); assay: Inhibition of Tec (unknown origin) after 1 hr by HTRF assay; method in brief: as §2
[9] = biological target: Tyrosine-protein kinase BTK (Homo sapiens, UniProt Q06187); assay: Irreversible inhibition of Btk phosphorylation at Tyr551 in human Ramos cells at 1 uM incubated for 1 hr followed by compound washout with fresh media measured after 2 hrs by Western blot analysis; assay type: cell-based
Method in brief: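 Ramos cells (5 × 10⁵) seeded overnight, treated with compound 1 h, then washed out with fresh media for 2 h. Cells stimulated with goat anti-human IgM for 3−5 min, lysed by boiling in SDS buffer, and Btk Tyr551 phosphorylation assessed by Western blot.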

[10] = tested on: JVM-3; assay: Cytotoxicity against human JVM-3 cells assessed as growth inhibition at 1 to 10 uM after 72 hrs by CellTiter-Glo luminescent cell viability assay; assay type: functional, cell-based
[11] = tested on: MM1R; assay: Cytotoxicity against human MM1R cells assessed as growth inhibition at 1 to 10 uM after 72 hrs by CellTiter-Glo luminescent cell viability assay; assay type: functional, cell-based
[12] = tested on: RL; assay: Cytotoxicity against human RL cells assessed as growth inhibition at 1 to 10 uM after 72 hrs by CellTiter-Glo luminescent cell viability assay; assay type: functional, cell-based
[13] = tested on: WSU-DLCL2; assay: Cytotoxicity against human WSU-DLCL2 cells assessed as growth inhibition at 1 to 10 uM after 72 hrs by CellTiter-Glo luminescent cell viability assay; assay type: functional, cell-based
[14] = Cytotoxicity against human DOHH2 cells assessed as growth inhibition after 72 hrs by CellTiter-Glo luminescent cell viability assay; assay type: functional, DOHH-2; details: Homo sapiens, DOHH-2, 72 h
Method in brief: (§3)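 Lymphoma cells seeded at 5000 cells/well, incubated 24 h, then exposed to compounds for 72 h. Viability read by CellTiter-Glo luminescence. GI50 from dose−response curves, mean of two or three independent experiments in triplicate.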

[15] = tested on: WSU-NHL; assay: Cytotoxicity against human WSU-NHL cells assessed as growth inhibition after 72 hrs by CellTiter-Glo luminescent cell viability assay; assay type: functional; method in brief: as §3
[16] = Solubility of the compound in FaSSIF; assay type: ADME
[17] = Clearance in mouse liver microsomes by LC-MS/MS analysis; assay type: ADME; details: read-out: CLH
Method in brief: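 Liver microsomes incubated with compound and NADPH at 37 °C. Samples taken at several time points, centrifuged, and supernatants analyzed by LC−MS/MS. t1/2 and CL calculated by first-order kinetics. Testosterone, propranolol and clozapine served as positive controls.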

[18] = Half life in ICR mouse at 1 mg/kg, iv by LC-MS analysis; assay type: ADME, organism-based; parameters: dose 1 mg/kg, route intravenous; details: in vivo
Method in brief: (§4)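 ICR mice (n = 3) given a single intravenous injection at 1 mg/kg. Blood sampled at various time points and analyzed by LC−MS to derive t1/2, CL and Vss.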

[19] = Clearance in ICR mouse at 1 mg/kg, iv by LC-MS analysis; assay type: ADME, organism-based; parameters: dose 1 mg/kg, route intravenous; details: in vivo; method in brief: as §4
[20] = Volume of distribution at steady state in ICR mouse at 1 mg/kg, iv by LC-MS analysis; assay type: ADME, organism-based; parameters: dose 1 mg/kg, route intravenous; details: in vivo, read-out: Vdss; method in brief: as §4
[21] = Plasma concentration in CB17 SCID mouse xenografted with human DOHH2 cells at 10 mg/kg, iv qd administered for 14 days measured at 2 hrs post last dose; assay type: ADME, organism-based, DOHH-2; parameters: dose 10 mg/kg, route intravenous
Method in brief: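 Female CB17/SCID mice were given 5 × 10⁶ DoHH2 cells subcutaneously. When tumours averaged ~167 mm³, mice were randomised into four groups (n = 6/group). Dosing was by tail-vein injection once daily for 14 consecutive days. Plasma compound levels were determined at 2 and 24 h after the final dose.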

[22] = Antitumor activity against human DOHH2 cells xenografted in CB17 SCID mouse assessed as tumor growth inhibition at 10 mg/kg, iv qd administered for 14 days measured over 14 days of compound treatment relative to vehicle-treated control; details: DOHH-2, iv, 336 h, read-out: TGI
[23] = Plasma concentration in CB17 SCID mouse xenografted with human DOHH2 cells at 20 mg/kg, iv qd administered for 14 days measured at 24 hrs post last dose; assay type: ADME, organism-based, DOHH-2; parameters: dose 20 mg/kg, route intravenous
Method in brief: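 Same DoHH2 xenograft study in female CB17/SCID mice, tail-vein dosing once daily for 14 days. Plasma compound concentrations determined at 2 and 24 h after the last administration.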

[24] = Antitumor activity against human DOHH2 cells xenografted in CB17 SCID mouse assessed as tumor growth inhibition at 20 mg/kg, iv qd administered for 14 days measured over 14 days of compound treatment relative to vehicle-treated control; details: DOHH-2, iv, 336 h, read-out: TGI
[25] = tested on: DOHH-2; assay: Antitumor activity against human DOHH2 cells xenografted in iv dosed CB17 SCID mouse assessed as tumor growth inhibition administered as qd for 14 days measured over 14 days of compound treatment; assay type: functional, organism-based
[26] = biological target: Tyrosine-protein kinase CSK (Homo sapiens) (UniProt P41240); assay: Inhibition of CSK (unknown origin) at 0.5 uM by [33P]-ATP filter binding assay; method in brief: as §1
[27] = biological target: Cytoplasmic tyrosine-protein kinase BMX (Homo sapiens, UniProt P51813); assay: Inhibition of Bmx (unknown origin) after 1 hr by HTRF assay; method in brief: as §2
[28] = biological target: Tyrosine-protein kinase ABL1 (Homo sapiens) (UniProt P00519); assay: Inhibition of ABL (unknown origin) at 0.5 uM by [33P]-ATP filter binding assay; method in brief: as §1
[29] = biological target: T1, Receptor tyrosine-protein kinase erbB-4; assay: Inhibition of HER4 (unknown origin) at 0.5 uM by [33P]-ATP filter binding assay; method in brief: as §1
[30] = biological target: Tyrosine-protein kinase Lck (Homo sapiens) (UniProt P06239); assay: Inhibition of Lck (unknown origin) at 0.5 uM by [33P]-ATP filter binding assay; method in brief: as §1
Sequence of Tyrosine-protein kinase Lck (Homo sapiens) (P06239 2-509 limits assumed): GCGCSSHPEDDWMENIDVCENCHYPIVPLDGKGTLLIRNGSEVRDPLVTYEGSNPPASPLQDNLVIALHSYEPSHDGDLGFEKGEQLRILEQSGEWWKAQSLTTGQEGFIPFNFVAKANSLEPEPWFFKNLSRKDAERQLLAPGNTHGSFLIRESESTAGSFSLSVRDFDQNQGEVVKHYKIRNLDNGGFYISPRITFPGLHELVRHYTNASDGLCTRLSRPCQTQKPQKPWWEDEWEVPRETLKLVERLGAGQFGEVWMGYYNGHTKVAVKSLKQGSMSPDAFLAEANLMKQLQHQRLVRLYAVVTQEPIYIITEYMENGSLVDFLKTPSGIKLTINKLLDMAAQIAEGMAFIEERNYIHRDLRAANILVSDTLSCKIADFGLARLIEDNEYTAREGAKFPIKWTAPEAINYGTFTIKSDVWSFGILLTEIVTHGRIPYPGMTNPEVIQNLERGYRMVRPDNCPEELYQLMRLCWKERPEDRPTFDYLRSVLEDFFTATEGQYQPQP

T1 sequence (Q15303 whole entry): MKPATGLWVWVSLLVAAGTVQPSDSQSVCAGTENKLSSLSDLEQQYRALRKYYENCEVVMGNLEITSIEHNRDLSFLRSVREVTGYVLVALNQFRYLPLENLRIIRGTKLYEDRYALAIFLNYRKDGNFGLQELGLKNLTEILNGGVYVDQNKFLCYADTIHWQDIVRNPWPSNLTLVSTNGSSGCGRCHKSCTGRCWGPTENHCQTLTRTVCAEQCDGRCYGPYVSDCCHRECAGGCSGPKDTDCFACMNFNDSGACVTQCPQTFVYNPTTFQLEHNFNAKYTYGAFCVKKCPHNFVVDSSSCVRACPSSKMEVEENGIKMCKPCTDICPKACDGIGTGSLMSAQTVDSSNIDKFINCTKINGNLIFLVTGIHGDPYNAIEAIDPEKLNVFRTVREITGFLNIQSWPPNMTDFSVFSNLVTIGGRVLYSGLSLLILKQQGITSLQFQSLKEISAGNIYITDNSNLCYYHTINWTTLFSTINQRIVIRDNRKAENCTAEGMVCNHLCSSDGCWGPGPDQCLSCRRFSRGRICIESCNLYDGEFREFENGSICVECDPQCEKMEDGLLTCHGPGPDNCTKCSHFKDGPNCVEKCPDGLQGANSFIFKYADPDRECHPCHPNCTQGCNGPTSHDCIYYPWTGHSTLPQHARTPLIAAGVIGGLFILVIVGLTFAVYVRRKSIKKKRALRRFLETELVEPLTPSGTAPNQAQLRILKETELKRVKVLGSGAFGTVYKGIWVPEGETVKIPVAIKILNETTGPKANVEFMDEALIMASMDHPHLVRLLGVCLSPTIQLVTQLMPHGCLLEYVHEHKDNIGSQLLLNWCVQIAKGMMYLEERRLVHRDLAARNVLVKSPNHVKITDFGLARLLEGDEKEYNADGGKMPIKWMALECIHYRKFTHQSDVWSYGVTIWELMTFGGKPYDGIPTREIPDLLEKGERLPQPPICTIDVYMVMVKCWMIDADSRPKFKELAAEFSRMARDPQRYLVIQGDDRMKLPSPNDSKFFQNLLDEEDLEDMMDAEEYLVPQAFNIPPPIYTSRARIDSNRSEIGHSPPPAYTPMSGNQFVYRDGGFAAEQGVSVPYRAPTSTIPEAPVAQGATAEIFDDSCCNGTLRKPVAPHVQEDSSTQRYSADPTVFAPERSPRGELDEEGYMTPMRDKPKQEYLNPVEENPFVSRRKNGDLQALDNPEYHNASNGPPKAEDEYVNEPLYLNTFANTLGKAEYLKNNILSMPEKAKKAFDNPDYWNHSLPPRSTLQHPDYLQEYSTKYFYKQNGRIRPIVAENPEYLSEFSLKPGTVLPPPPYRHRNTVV
Sequence of Tyrosine-protein kinase Tec (P42680 whole entry): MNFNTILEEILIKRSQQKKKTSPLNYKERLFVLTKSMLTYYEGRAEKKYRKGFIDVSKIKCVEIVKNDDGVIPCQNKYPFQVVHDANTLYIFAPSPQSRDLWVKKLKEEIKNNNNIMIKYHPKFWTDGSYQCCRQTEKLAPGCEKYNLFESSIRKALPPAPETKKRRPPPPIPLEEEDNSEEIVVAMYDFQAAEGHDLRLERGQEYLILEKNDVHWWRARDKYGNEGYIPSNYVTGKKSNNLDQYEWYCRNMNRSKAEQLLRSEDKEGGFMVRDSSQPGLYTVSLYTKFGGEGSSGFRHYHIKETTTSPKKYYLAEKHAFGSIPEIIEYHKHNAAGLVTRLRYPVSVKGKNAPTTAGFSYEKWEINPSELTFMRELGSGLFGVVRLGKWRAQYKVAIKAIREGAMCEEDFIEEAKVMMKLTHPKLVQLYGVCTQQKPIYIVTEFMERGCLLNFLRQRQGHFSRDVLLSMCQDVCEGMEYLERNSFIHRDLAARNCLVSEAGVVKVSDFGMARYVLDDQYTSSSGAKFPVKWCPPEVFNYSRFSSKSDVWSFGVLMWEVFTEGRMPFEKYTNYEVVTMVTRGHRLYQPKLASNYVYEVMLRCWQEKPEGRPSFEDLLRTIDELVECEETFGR
Sequence of Tyrosine-protein kinase BTK (Q06187 whole entry): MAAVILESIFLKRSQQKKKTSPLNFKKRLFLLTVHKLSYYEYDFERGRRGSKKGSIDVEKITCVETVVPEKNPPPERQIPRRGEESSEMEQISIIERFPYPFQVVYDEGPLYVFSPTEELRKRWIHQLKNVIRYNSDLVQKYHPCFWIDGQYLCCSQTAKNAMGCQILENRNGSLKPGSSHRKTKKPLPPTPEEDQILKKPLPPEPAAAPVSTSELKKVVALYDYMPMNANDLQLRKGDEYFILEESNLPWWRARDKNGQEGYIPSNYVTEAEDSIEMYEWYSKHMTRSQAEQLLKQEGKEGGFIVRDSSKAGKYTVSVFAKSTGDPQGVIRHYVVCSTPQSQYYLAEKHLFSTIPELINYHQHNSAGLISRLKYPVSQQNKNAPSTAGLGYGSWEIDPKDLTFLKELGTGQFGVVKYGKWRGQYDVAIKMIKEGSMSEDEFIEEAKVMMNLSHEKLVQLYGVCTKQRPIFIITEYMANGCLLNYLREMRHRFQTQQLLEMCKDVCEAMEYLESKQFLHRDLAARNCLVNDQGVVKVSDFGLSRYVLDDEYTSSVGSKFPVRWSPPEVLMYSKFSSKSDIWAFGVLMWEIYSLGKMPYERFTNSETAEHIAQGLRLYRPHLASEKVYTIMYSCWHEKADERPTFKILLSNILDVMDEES
Sequence of Tyrosine-protein kinase ITK/TSK (Q08881 whole entry): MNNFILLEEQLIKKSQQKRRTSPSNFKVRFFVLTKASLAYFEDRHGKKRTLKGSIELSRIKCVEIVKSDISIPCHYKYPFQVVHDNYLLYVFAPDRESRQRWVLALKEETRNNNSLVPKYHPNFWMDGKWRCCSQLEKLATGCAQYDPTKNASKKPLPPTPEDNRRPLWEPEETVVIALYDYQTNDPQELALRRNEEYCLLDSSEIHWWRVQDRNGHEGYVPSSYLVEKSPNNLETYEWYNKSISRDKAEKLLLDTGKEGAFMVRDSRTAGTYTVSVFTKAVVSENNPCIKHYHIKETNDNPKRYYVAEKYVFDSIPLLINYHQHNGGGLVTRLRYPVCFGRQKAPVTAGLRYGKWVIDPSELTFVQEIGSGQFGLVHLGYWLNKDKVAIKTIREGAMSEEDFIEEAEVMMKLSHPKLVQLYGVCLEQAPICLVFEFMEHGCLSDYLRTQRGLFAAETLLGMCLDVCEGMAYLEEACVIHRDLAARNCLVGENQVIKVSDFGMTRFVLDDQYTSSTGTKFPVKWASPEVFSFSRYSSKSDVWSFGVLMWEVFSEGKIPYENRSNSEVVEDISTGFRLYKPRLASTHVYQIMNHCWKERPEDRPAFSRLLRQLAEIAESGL
Sequence of Epidermal growth factor receptor (P00533 whole entry): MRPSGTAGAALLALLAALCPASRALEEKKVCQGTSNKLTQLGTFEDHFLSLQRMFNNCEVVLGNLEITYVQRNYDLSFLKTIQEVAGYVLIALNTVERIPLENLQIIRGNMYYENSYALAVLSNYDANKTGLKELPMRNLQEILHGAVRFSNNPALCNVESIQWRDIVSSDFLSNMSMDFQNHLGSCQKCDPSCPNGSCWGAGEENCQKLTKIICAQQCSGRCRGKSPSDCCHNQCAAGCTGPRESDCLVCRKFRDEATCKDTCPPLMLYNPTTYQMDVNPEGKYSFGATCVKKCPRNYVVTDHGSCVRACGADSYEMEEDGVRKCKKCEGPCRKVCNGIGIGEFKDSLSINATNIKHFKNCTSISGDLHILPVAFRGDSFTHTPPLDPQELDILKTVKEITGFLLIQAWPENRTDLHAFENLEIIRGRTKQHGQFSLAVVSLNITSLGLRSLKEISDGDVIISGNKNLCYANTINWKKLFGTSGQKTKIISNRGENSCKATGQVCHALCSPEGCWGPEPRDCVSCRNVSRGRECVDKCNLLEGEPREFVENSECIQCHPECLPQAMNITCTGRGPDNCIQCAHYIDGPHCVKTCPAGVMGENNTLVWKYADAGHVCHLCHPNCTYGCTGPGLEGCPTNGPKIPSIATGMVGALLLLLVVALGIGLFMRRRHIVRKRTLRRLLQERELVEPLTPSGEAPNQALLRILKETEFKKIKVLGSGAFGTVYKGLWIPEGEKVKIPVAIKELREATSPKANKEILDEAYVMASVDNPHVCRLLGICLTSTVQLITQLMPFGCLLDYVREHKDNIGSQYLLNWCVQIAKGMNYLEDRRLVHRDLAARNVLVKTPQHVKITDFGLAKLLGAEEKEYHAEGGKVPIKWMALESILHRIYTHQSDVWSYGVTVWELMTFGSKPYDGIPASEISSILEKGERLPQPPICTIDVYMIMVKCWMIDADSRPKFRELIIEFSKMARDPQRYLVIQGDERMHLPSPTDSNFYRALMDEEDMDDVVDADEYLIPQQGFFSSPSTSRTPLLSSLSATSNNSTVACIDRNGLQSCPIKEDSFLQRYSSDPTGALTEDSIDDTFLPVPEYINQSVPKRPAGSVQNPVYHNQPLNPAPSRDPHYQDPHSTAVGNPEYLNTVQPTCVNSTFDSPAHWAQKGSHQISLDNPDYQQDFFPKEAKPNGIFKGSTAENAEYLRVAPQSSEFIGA

inhibition [1]: Active
inhibition [2]: inactive
inhibition [3]: inactive
pIC50 [4]: 7.72
pIC50 [5]: 7.96
pIC50 [6]: 8.26
pIC50 [7]: < 4.52
pIC50 [8]: 8.09
inhibition [9]: Active
solubility [16]: 7.02 µM (≈ 3.93 µg/mL)
microsomal CLint [17]: 25.7 µL/min/mg
half-life [18]: 2.8 h
clearance [19]: 0.411 L/h/kg
Vd [20]: 0.2 L/kg
concentration at 2 h [21]: 0.378 µg/mL
concentration at 24 h [23]: 0.013 µg/mL
inhibition [26]: Active
pIC50 [27]: 8.72
inhibition [28]: Active
inhibition [29]: Active
inhibition [30]: Active
Structure (SMILES): C=CC(=O)Nc1cccc(Nc2ncc(NC(=O)c3cc(NC(=O)c4cccc(C(F)(F)F)c4)ccc3C)cn2)c1
growth inhibition (GI) [10]: Active
growth inhibition (GI) [11]: Active
growth inhibition (GI) [12]: Active
growth inhibition (GI) [13]: Active
GI50 [14]: 0.073 µM
GI50 [15]: 0.031 µM
inhibition in vivo at 10 mg/kg [22]: 60%
inhibition in vivo at 20 mg/kg [24]: 66%
growth inhibition (GI) [25]: Dose-dependent effect
